# Bioassay records as filed in PubChem.
# This is a sample that favours compounds with a hit; in the whole collection about 3.2% have one here.
# DENV2 CPE rescue = DENV2-induced cell death inhibition; AID 651640; DENV2-infected cells, cytopathic effect rescue, plate reader; 350,000 tested, 1.7% active; CPE inhibition, % at 9.99 µM; in the data active means CPE inhibition above about 20%, passing the limit was not always enough; tested in BHK-21 cells;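 further: 0% = median of neutral control wells and 100% = median of positive control wells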
# MLL AF4-AF9 inh = MLL-AF4/AF9 protein interaction inhibition; P42568; AlphaScreen, biotin-AF4 peptide binding to FLAG-AF9; inhibition, % at 10 µM; 350,000 tested, 0.47% active;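 active means every replicate reaching a set inhibition limit, whatever the replicate mean, cut at about 25% in these data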;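 further: 0% = plate neutral control median and 100% = total signal loss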
# Target sequence (P42568 whole entry, looked up): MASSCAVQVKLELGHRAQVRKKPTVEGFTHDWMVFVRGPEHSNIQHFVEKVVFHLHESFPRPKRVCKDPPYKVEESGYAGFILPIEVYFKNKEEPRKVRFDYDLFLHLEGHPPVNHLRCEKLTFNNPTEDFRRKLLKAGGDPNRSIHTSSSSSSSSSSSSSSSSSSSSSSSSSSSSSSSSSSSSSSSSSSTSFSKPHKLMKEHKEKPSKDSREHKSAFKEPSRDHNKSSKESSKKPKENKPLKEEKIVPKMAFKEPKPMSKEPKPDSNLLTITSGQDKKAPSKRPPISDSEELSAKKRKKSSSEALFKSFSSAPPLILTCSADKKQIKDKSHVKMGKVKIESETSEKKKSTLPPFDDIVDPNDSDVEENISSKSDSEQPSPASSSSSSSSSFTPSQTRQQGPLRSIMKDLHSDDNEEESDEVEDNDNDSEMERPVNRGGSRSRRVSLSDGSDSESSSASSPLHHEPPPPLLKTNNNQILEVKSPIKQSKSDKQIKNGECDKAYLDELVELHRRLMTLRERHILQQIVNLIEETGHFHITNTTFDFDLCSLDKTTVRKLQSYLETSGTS
# S100A4 MyoIIA = S100A4-myosin IIA interaction inhibition; P26447; S100A4/TAMRA-MyoIIA peptide fluorescence polarization; inhibition, % at 10.7 µM; 360,000 tested, 0.14% active; AID 652163;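 active means mean inhibition of at least 70% across replicates, with every replicate also reaching that level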
#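 System – human S100A4 monomer protein, biochemical binding assay · Buffer or medium – Calcium-containing HEPES buffer, pH 7.2 · Timing – 5 min between mix addition and reading · Also added – TAMRA-labelled myosin IIA heavy-chain peptide probe, 5 nM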
# Cneo AK release = Cryptococcus neoformans lysis via adenylate kinase release; C. neoformans lysis, adenylate kinase release luminescence, 4 h; normalised: neutral wells 0, clomiphene wells 100; lysis activity, % at 15 µM; 360,000 tested, 0.2% active; AID 651654;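 active means mean lysis activity across replicates of at least 80%, whatever share of replicates individually reach that level; inactive means mean lysis activity below 80%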
#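 Material – log-phase Cryptococcus neoformans yeast cells · Input – 5 × 10^6 yeast cells/mL · Medium – fresh YPD growth medium · Doses – single compound concentration per well · Timing – static 4 h at 37 °C with compound, 1 h detection · Detection – adenylate kinase release luminescence · Read-out – signal increase indicating cell lysis · Control set – Clomiphene as positive lysis control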
# PfHsp90 set2 = reduces growth (ATP signal) of yeast expressing P. falciparum Hsp90; S. cerevisiae expressing PfHsp90, BacTiter-Glo ATP, 48 h; yeast lacking PDR1 and PDR3 efflux regulators; inhibition, % at 9.4 µM; 310,000 tested, 0.32% active;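 active means every replicate shows inhibition above about 80%, whatever the replicate mean, limit read from the data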;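 further: 0% = DMSO neutral controls and 100% = 20 µM radicicol positive controls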
# Ecoli rRNA inh = selective bacterial rRNA inhibition in E. coli; E. coli WT GFP vs humanized-ribosome RFP mutants, fluorescence, 24 h; active compounds read low; DMSO median 0, no signal -100; GFP signal change (wild-type ribosome), % (no concentration beside the values); 350,000 tested, 1.6% active; AID 720706;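 active means significant combined selectivity score with lowered wild-type GFP, culture density cut under 30%, mutant RFP and density less affected; inactive means any of these conditions unmet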
# * hit, by the source's call; ? = inconclusive; · = no result shown; ! = repeats disagree.
SMILES,DENV2 CPE rescue,MLL AF4-AF9 inh,S100A4 MyoIIA,Cneo AK release,PfHsp90 set2,Ecoli rRNA inh
O=C(C[C@@H]1CC[C@H]2[C@@H](COC[C@@H](O)CN2C(=O)Nc2ccc(Cl)cc2)O1)NCCc1ccncc1,7.5,1.0,-5.1,99.7*,·,-50.4
COc1ccc(/C=C/c2cccc[n+]2C)c(O)c1,1.3,-14.8,-0.4,-3.1,31.0,6.6
COc1ccc(S(=O)(=O)N(C)C[C@H]2OCCCC[C@H](C)Oc3ccc(NC(=O)Cc4ccccc4)cc3C(=O)N([C@@H](C)CO)C[C@@H]2C)cc1,27.2*,0.8,-1.4,44.2,·,0.0
CCc1cc(/C(Cc2ccc3ccccc3n2)=N\O)c(O)cc1O,·,·,·,0.4,-2.4,·
COc1cccc(-c2cnc3c(c2)C(=O)N([C@H](C)CO)C[C@H](C)[C@H](CN(C)C(=O)CN(C)C)O3)c1,-13.0,-13.4,-45.2,-6.2,·,1.2
COc1ccc(S(=O)(=O)N(C)C[C@H]2Oc3c(NC(=O)NC4CCCCC4)cccc3C(=O)N([C@H](C)CO)C[C@@H]2C)cc1,70.1*!,0.8,0.7,0.4,-9.0,-7.4
C[C@@H]1CCCCO[C@H](CN(C)C(=O)Nc2ccccc2)[C@@H](C)CN([C@H](C)CO)C(=O)c2cc(NS(=O)(=O)c3cn(C)cn3)ccc2O1,44.6*!,0.8,-7.2,2.5,·,25.4
CNC[C@H]1Oc2c(NC(=O)NC3CCCCC3)cccc2C(=O)N([C@H](C)CO)C[C@H]1C,9.9,1.1,-9.7,-0.3,·,0.3
COCC(=O)Nc1ccc2c(c1)C(=O)N(C)C[C@@H](OC)[C@H](C)CN(C(C)=O)[C@H](C)CO2,101.5*,-2.6,5.3,-1.5,·,2.9
C/C=C/c1ccccc1[C@@H]1[C@@H](C#N)N(S(=O)(=O)c2cccc(F)c2)[C@H]1CO,-14.1,-0.9,14.1,·,·,-18.8
COc1ccc2c3c(n(C)c2c1)[C@H](CO)N(C(=O)C1CC1)CC31CCN(Cc2cccc(F)c2)CC1,-24.3,26.2*,1.7,·,·,-1.8
Cc1cc(C)n(-c2nnc(Cl)c3ccccc23)n1,22.9*,-0.4,-3.4,·,8.6,20.1
COc1ccc(COC[C@]23N=C4Sc5ccc([N+](=O)[O-])cc5C(=O)N4[C@H](c4ccccc4O2)[C@H]3CO[Si](C)(C)C(C)(C)C)cc1,3.9,-3.2,15.5,13.0,·,·
COc1ccc(NC(=O)N(C)C[C@H]2Oc3c(NC(=O)NC4CCCCC4)cccc3C(=O)N([C@H](C)CO)C[C@H]2C)cc1,4.6,3.1,88.3*,3.7,·,2.0
O=S(=O)(Nc1ccc(N2CCCCC2)cc1)c1ccc(F)cc1,6.6,9.5,-7.0,0.7,·,-36.2*
CN(C)c1cccc(C(=O)Nc2cc(C(F)(F)F)ccc2-n2cnc3ccccc32)c1,24.9*,4.1,-0.5,·,0.6,-8.0
C[C@@H]1CCCCO[C@@H](CN(C)C(=O)Nc2cccc3ccccc23)[C@H](C)CN([C@H](C)CO)C(=O)c2cc(NS(=O)(=O)c3ccc(F)cc3)ccc2O1,11.4,1.4,-2.6,-3.6,·,2.1
C[C@H](CO)N1C[C@H](C)[C@H](CN(C)C(=O)CN2CCOCC2)Oc2ncc(C3=CCCC3)cc2C1=O,-7.0,-1.5,0.2,0.8,·,2.4
C[C@@H]1CN([C@H](C)CO)C(=O)Cc2cc(NS(=O)(=O)c3ccc(F)cc3)ccc2O[C@@H]1CN(C)C(=O)Nc1ccc(F)cc1,-4.7,-3.3,3.9,-2.6,·,4.1
O=C(c1ccccc1)N1CC[C@H]2[C@H](CO)Nc3ccc(C#Cc4ccccc4F)cc3[C@H]21,31.6*,1.9,16.3,·,·,-5.7
C[C@H](CO)N1C[C@H](C)[C@H](CN(C)C)Oc2ncc(-c3ccc(C(=O)N(C)C)cc3)cc2C1=O,?,-4.7,7.9,3.0,·,3.1
C/C=C/c1cccc(-c2nc(C(=O)NCc3ccc(OC)cc3)cc3c2[C@@H](CCO)N([S@](=O)C(C)(C)C)C3)c1,3.5,1.0,-1.4,61.5,·,-0.1
CCC(=O)N1C[C@H](C)[C@H](OC)CN(C)C(=O)c2cc(NC(=O)NC3CCCC3)ccc2OC[C@H]1C,4.4,-3.1,11.0,·,·,2.6
CC(=O)N1CC2(C1)[C@H](c1ccc(-c3ccc(F)cc3)cc1)[C@H](CO)N2C(C)=O,82.5*,-0.1,-8.5,·,·,-2.7
O=C(Nc1cccc(Cl)c1)Nc1nc(-c2ccc(Cl)cc2)cs1,·,·,·,·,9.4,·
CNC[C@H]1OCCCC[C@H](C)Oc2ccc(NS(=O)(=O)c3c(C)noc3C)cc2C(=O)N([C@H](C)CO)C[C@@H]1C,8.8,·,·,-12.4,·,2.9
